Assay results from different studies.
KMT5A: N-lysine methyltransferase KMT5A (KMT5A, Homo sapiens, UniProt Q9NQR1)
PRKCB: Protein kinase C beta type (PRKCB, Homo sapiens, UniProt P05771)
LATS1: Serine/threonine-protein kinase LATS1 (LATS1, Homo sapiens, UniProt O95835)

The inhibition of `CSCCC(NC=O)C(=O)NC(C)C(=O)O` (centres unmarked) is reported as 33% (KMT5A; cell-free assay; 10 µM).
With `Ic1cccc2cnccc12` the inhibition was -2% (Nicotinamide phosphoribosyltransferase (NAMPT, Homo sapiens, UniProt P43490); enzyme activity, inhibitor; 10 µM).
`Oc1cccc(Nc2nc(-c3ccc(F)cc3F)cs2)c1` gave an inhibition of -22.5% (Alpha-2A adrenergic receptor (ADRA2A, Homo sapiens, UniProt P08913); cell-free assay; 10 µM).
`CCCS(=O)(=O)Nc1ccc(F)c(C(=O)c2c[nH]c3ncc(-c4ccc(Cl)cc4)cc23)c1F` gave an inhibition of less than 20% (PRKCB; enzyme activity, inhibitor; 1 µM).
With `COc1cc(-c2cc(-c3ccc(N4CCNCC4)cc3)cnc2C)cc(OC)c1OC` the inhibition was 4% (LATS1; enzyme activity, inhibitor; 0.1 µM).
`O=c1c(-c2cc(O)c(O)c(O)c2)coc2cc(O)c(O)c(O)c12` gave an inhibition of 9% (KMT5A; cell-free assay; 10 µM).
`O=C(c1ccc(F)cc1)N(Cc1ccccc1)C1CCCCC1` gave an inhibition of -1% (5-hydroxytryptamine receptor 3A (HTR3A, Homo sapiens, UniProt P46098); ligand displacement; 10 µM).
`Cn1cncc1C1=CN(c2ncnc3[nH]cnc23)CCS1` has an inhibition of 35% (LATS1; enzyme activity, inhibitor, radiometric; 50 nM).
`COc1cc2ncnc(Nc3ccc(Oc4ccccc4)c(C)c3C)c2cc1OC` gave an inhibition of 9% (PRKCB; enzyme activity, inhibitor; 1 µM).
`Cc1ccc(CNC(=O)[C@H](CCc2ccccc2)NC(=O)[C@H](CCc2ccccc2)NC(=O)[C@H](CCc2ccccc2)NC(=O)c2cnc(C)cn2)cc1` has an inhibition of -20% (Plasminogen (PLG, Homo sapiens, UniProt P00747); enzyme activity, inhibitor; 100 µM).
With `Cc1ccc(Nc2nccc(N(C)c3ccc4c(C)n(C)nc4c3)n2)cc1S(N)(=O)=O` the inhibition was -7% (cAMP-dependent protein kinase catalytic subunit alpha (PRKACA, Bos taurus, UniProt P00517); enzyme activity, inhibitor; 0.3 µM).
For `COc1ccc(C(=O)c2coc3c2C(=O)C(=O)C=C3)cc1`, the inhibition was no less than 100% (Peptide deformylase, mitochondrial (Homo sapiens, UniProt Q9HBH1); enzyme activity, inhibitor; 100 µM).
The inhibition of `CNC(=O)c1cc(Oc2ccc(NC(=O)Nc3ccc(Cl)c(C(F)(F)F)c3)cc2)ccn1` is reported as -3% (PRKCB; enzyme activity, inhibitor; 10 µM).
The inhibition of `O=C(O)c1cc(O)c2c(c1)[C@H]([C@H]1c3cc(C(=O)O)cc(O)c3C(=O)c3c(O[C@@H]4O[C@H](CO)[C@@H](O)[C@H](O)[C@H]4O)cccc31)c1cccc(O[C@@H]3O[C@H](CO)[C@@H](O)[C@H](O)[C@H]3O)c1C2=O` is reported as 23% (KMT5A; cell-free assay; 10 µM).
With `COc1cc(NC(C)=O)c(Cl)cc1C(=O)Nc1nccs1` the inhibition was -9.3% (Cholecystokinin receptor type A (CCKAR, Homo sapiens, UniProt P32238); cell-free assay; 10 µM).
For `O=C(Oc1cc(O)cc2c1C[C@@H](OC(=O)c1cc(O)c(O)c(O)c1)[C@@H](c1cc(O)c(O)c(O)c1)O2)c1cc(O)c(O)c(O)c1`, the inhibition was 6% (KMT5A; cell-free assay; 10 µM).
`COc1cc(-c2cc(-c3ccc(N4CCNCC4)cc3)cnc2N)cc(OC)c1OC` gave an inhibition of 94% (Tyrosine-protein kinase ABL1 (ABL1, Homo sapiens, UniProt P00519, E255K); enzyme activity, inhibitor; 1 µM).
`O=C1c2c(O)cccc2Cc2cccc(O)c21` gave an inhibition of 19% (KMT5A; cell-free assay; 10 µM).
For `CCN(CC)CCNC(=O)c1c(C)[nH]c(/C=C2\C(=O)Nc3ccc(F)cc32)c1C`, the inhibition was 1% (cAMP-dependent protein kinase catalytic subunit alpha (PRKACA, Bos taurus, UniProt P00517); enzyme activity, inhibitor; 10 µM).
With `COC(=O)/C=C\C(=O)Nc1cc2ccc(O)cc2oc1=O` the inhibition was greater than 90% (Histone acetyltransferase p300 (EP300, Homo sapiens, UniProt Q09472); enzyme activity, inhibitor, radiometric; 50 µM).
The inhibition of `CN(C)c1ccc(C(=C2C=CC(=[N+](C)C)C=C2)c2ccc(N(C)C)cc2)cc1` is reported as 97% (KMT5A; cell-free assay; 10 µM).
With `CCN1CCN(Cc2ccc(NC(=O)c3ccc(C)c(Oc4ccnc5[nH]ccc45)c3)cc2C(F)(F)F)CC1` the inhibition was -11.6% (Receptor-interacting serine/threonine-protein kinase 4 (RIPK4, Homo sapiens, UniProt P57078); target engagement in cells, inhibitor, chemoproteomics; A-375; 5 µM).
The inhibition of `CCCCC(CC)CNC(=N)NC(=N)NCCCCCCNC(=N)NC(=N)NCC(CC)CCCC` (centres unmarked) is reported as 34% (KMT5A; cell-free assay; 10 µM).
For `CCN1CCN(Cc2ccc(NC(=O)c3ccc(C)c(/C=C/c4cnc5[nH]ccc5c4OC)c3)cc2C(F)(F)F)CC1`, the inhibition was -18.6% (Serine/threonine-protein kinase greatwall (MASTL, Homo sapiens, UniProt Q96GX5); target engagement in cells, inhibitor, chemoproteomics; A-375; 5 µM).
With `O=C(O[C@@H]1Cc2c(O)cc(O)cc2O[C@@H]1c1cc(O)c(=O)c2c(O)c(O)cc([C@H]3Oc4cc(O)cc(O)c4C[C@H]3OC(=O)c3cc(O)c(O)c(O)c3)c2c1)c1cc(O)c(O)c(O)c1` the inhibition was 26% (KMT5A; cell-free assay; 10 µM).
For `CN(C)C1CCN(CC#Cc2nn(C3CCCC3)c3nc(NCc4ccccc4)ncc23)C1` (centres unmarked), the inhibition was 12% (cAMP-dependent protein kinase catalytic subunit alpha (PRKACA, Homo sapiens, UniProt P17612); enzyme activity, inhibitor, FRET; 10 µM).
